The source made the active and inactive calls. No cut-off for these calls is given here.
Legend:
K562 [1] = experiment: Growth inhibition of human K562 cells at 5 umol/L after 48 hrs by MTT assay relative to control; type: functional; details: for inhibition of growth at 5 µM: K562, 48 h, read-out: GI
Method in brief: (§1)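 Cells kept in DMEM/10% FBS at 37 °C, 5% CO2, seeded at 4×10^3–8×10^3 cells/well, 24 h attachment, then 48 h with compound at 5 µmol/L. MTT (5 mg/mL solution) added for 4 h at 37 °C, formazan taken up in DMSO, A490 read. Percent inhibition as mean ± SD of three independent experiments. Doxorubicin as positive control.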

HEL [2] = experiment: Growth inhibition of HEL cells at 5 umol/L after 48 hrs by MTT assay relative to control; type: functional; details: Homo sapiens; for inhibition of growth at 5 µM: read-out: GI; method in brief: as §1
MDA-MB-231 = experiment: Growth inhibition of human MDA-MB-231 cells at 5 umol/L after 48 hrs by MTT assay relative to control; type: functional; details: for inhibition of growth at 5 µM: MDA-MB-231, 48 h, read-out: GI; method in brief: as §1
PC-3 [3] = experiment: Growth inhibition of human PC3 cells at 5 umol/L after 48 hrs by MTT assay relative to control; type: functional; details: for inhibition of growth at 5 µM: PC-3, 48 h, read-out: GI; method in brief: as §1
HEL [4] = experiment: Induction of apoptosis in HEL cells assessed as early apoptotic cells at 5 umol/L after 48 hrs by annexin V-FITC/propidium iodide staining based flow cytometry (reference value: 2.6 to 4.2%); type: functional, Homo sapiens
HEL [5] = experiment: Induction of apoptosis in HEL cells assessed as necrotic cells at 5 umol/L after 48 hrs by annexin V-FITC/propidium iodide staining based flow cytometry (reference value: 0.3 to 1%); type: functional, Homo sapiens
HEL [6] = experiment: Induction of morphological changes in HEL cells assessed as formation of apoptotic bodies at 5 umol/L after 48 hrs by inverted fluorescence microscopic analysis; type: functional, cell-based; details: Homo sapiens
Method in brief: (§2)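 Cells cultured in DMEM/10% FBS at 37 °C, 5% CO2. Exposed 48 h to 5 µmol/L compound alongside DMSO controls. Morphology (cell number, rounding, spacing, apoptotic bodies, spindle shape) observed under an inverted microscope with CCD camera.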

HEL [7] = experiment: Induction of apoptosis in HEL cells assessed as early apoptotic cells at 10 umol/L after 48 hrs by annexin V-FITC/propidium iodide staining based flow cytometry (reference value: 4.2%); type: functional, Homo sapiens
HEL [8] = experiment: Induction of apoptosis in HEL cells assessed as viable cells at 5 umol/L after 48 hrs by annexin V-FITC/propidium iodide staining based flow cytometry (reference value: 93.1 to 94%); type: functional; details: Homo sapiens, read-out: Activity
HEL [9] = experiment: Induction of apoptosis in HEL cells assessed as viable cells at 10 umol/L after 48 hrs by annexin V-FITC/propidium iodide staining based flow cytometry (reference value: 94%); type: functional; details: Homo sapiens, read-out: Activity
HEL [10] = experiment: Induction of apoptosis in HEL cells assessed as necrotic cells at 10 umol/L after 48 hrs by annexin V-FITC/propidium iodide staining based flow cytometry (reference value: 0.3%); type: functional, Homo sapiens
HEL [11] = experiment: Induction of apoptosis in HEL cells assessed as late apoptotic cells at 5 umol/L after 48 hrs by annexin V-FITC/propidium iodide staining based flow cytometry (reference value: 1.6 to 3.3%); type: functional, Homo sapiens
HEL [12] = experiment: Cytotoxicity against HEL cells after 48 hrs by MTT assay; type: functional, cell-based; details: Homo sapiens
Method in brief: (§3)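 Cells kept in DMEM/10% FBS at 37 °C, 5% CO2, seeded at 4×10^3–8×10^3 cells/well and left 24 h to adhere. Exposed 48 h to a range of concentrations. MTT (5 mg/mL solution) added for 4 h at 37 °C, formazan dissolved in DMSO, absorbance read at 490 nm. IC50 derived from concentration–inhibition relation. Doxorubicin as positive control.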

HEL [13] = experiment: Cell cycle arrest in HEL cells assessed as decrease in G2 phase accumulation at 5 umol/L after 48 hrs by propidium iodide staining based flow cytometric method; type: functional; details: Homo sapiens
Method in brief: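 Cells grown in DMEM with 10% FBS and penicillin/streptomycin at 37 °C, 5% CO2, and passaged at least 3 times after thawing. Treated 48 h at 5 µmol/L, DMSO-treated controls. Harvested by trypsin, PBS-washed, fixed in ice-cold ethanol, blocked 1 h at 4 °C in 5% BSA/PBS, RNase 1 µg/mL 30 min at 37 °C, PI 20 µg/mL final. Phase percentages read from PI histograms. Mean ± SD, three independent experiments.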

HEL [14] = experiment: Induction of morphological changes in HEL cells assessed as reduction in cell number at 5 umol/L after 48 hrs by inverted fluorescence microscopic analysis; type: functional, cell-based; details: Homo sapiens; method in brief: as §2
HEL [15] = experiment: Induction of apoptosis in HEL cells assessed as late apoptotic cells at 10 umol/L after 48 hrs by annexin V-FITC/propidium iodide staining based flow cytometry (reference value: 1.6%); type: functional, Homo sapiens
K562 [16] = experiment: Cytotoxicity against human K562 cells after 48 hrs by MTT assay; type: functional, cell-based; details: K562, 48 h; method in brief: as §3
PC-3 [17] = experiment: Cytotoxicity against human PC3 cells after 48 hrs by MTT assay; type: functional, cell-based; details: PC-3, 48 h; method in brief: as §3

Compound | growth inhibition (GI) (K562 [1]) | growth inhibition (GI) (HEL [2]) | inhibition of growth at 5 µM (PC-3 [3]) [%] | inhibition of growth at 5 µM (K562 [1]) [%] | inhibition of growth at 5 µM (MDA-MB-231) [%] | inhibition of growth at 5 µM (HEL [2]) [%] | also measured
CCOc1cc(/C=C/C(=O)c2cc(CC=C(C)C)c(OC)c(CC=C(C)C)c2O)ccc1OC(=O)c1ccco1 | inactive | inactive | 12.7 | – | – | – | growth inhibition (GI) (MDA-MB-231): inactive
COc1cc(/C=C/C(=O)c2cc(CC=C(C)C)c(OC)c(CC=C(C)C)c2O)ccc1OC(=O)c1ccc(N(C)C)cc1 | – | inactive | 36.5 | 8.1 | 38.5 | – | –
COc1cc(/C=C/C(=O)c2cc(CC=C(C)C)c(OC)c(CC=C(C)C)c2O)ccc1OC(=O)Cc1cc2ccccc2[nH]1 | inactive | inactive | 29.9 | – | 28.3 | – | –
COc1c(CC=C(C)C)cc(C(=O)/C=C/c2cccn2C)c(O)c1CC=C(C)C | – | inactive | 11.7 | 9.9 | 33.8 | – | –
COc1ccc(/C=C/C(=O)c2cc(CC=C(C)C)c(OC)c(CC=C(C)C)c2O)cc1Br | – | inactive | 20.9 | 18.9 | 30.2 | – | –
CCOc1cc(/C=C/C(=O)c2cc(CC=C(C)C)c(OC)c(CC=C(C)C)c2O)ccc1O | – | – | 25.6 | 10.2 | 33.5 | 12.7 | –
COc1ccc(/C=C/C(=O)c2cc(CC=C(C)C)c(OC)c(CC=C(C)C)c2O)cc1[N+](=O)[O-] | – | – | 21.2 | 23 | 23.4 | 85.4 | Activity (HEL [4]): 5.3%; Activity (HEL [5]): 0.8%; Activity (HEL [6]): inactive; Activity (HEL [7]): 11.6%; viability at 5 µM (HEL [8]): 90%; viability at 10 µM (HEL [9]): 30.6%; Activity (HEL [10]): 10.1%; Activity (HEL [11]): 3.9%; Activity (HEL [12]): Dose-dependent effect; IC50 (HEL [12]): 4350 nM; Activity (HEL [13]): Active; Activity (HEL [14]): Active; Activity (HEL [15]): 47.6%
COc1cc(/C=C/C(=O)c2cc(CC=C(C)C)c(OC)c(CC=C(C)C)c2O)cc(OC)c1OC | inactive | – | 15 | – | 26.2 | 23.6 | –
COc1ccc(/C=C/C(=O)c2cc(CC=C(C)C)c(OC)c(CC=C(C)C)c2O)cc1Cl | – | – | 31.8 | 31.9 | 26.5 | 11.7 | –
COCOc1ccc(/C=C/C(=O)c2cc(CC=C(C)C)c(OC)c(CC=C(C)C)c2O)cc1OC | – | inactive | 17.3 | 3.9 | 14 | – | –
COc1cc(/C=C/C(=O)c2cc(CC=C(C)C)c(OC)c(CC=C(C)C)c2O)ccc1OC(=O)c1cccnc1 | inactive | – | 23 | – | – | 5.7 | growth inhibition (GI) (MDA-MB-231): inactive
COc1c(CC=C(C)C)cc(C(=O)/C=C/c2ccc(N(C)C)cc2)c(O)c1CC=C(C)C | inactive | inactive | 11.6 | – | 21.5 | – | –
COc1cc(/C=C/C(=O)c2cc(CC=C(C)C)c(OC)c(CC=C(C)C)c2O)ccc1O | inactive | – | 26 | – | 19.3 | 22.2 | –
C=CCOc1ccc(/C=C/C(=O)c2cc(CC=C(C)C)c(OC)c(CC=C(C)C)c2O)cc1OCC | inactive | inactive | 13.4 | – | 27.7 | – | –
COc1ccc(/C=C/C(=O)c2cc(CC=C(C)C)c(OC)c(CC=C(C)C)c2O)cc1OC | – | inactive | 10.6 | 7.5 | 19 | – | –
COc1cccc2c1C(=O)c1c(O)c3c(c(O)c1C2=O)C[C@@](O)(C(=O)CO)C[C@@H]3O[C@H]1C[C@H](N)[C@H](O)[C@H](C)O1 [DOXORUBICIN] | – | – | 89.7 | 90.6 | 87.1 | 89.2 | IC50 (K562 [16]): 2410 nM; IC50 (PC-3 [17]): 2630 nM; IC50 (HEL [12]): 2130 nM
COc1ccc(/C=C/C(=O)c2cc(CC=C(C)C)c(OC)c(CC=C(C)C)c2O)cc1F | – | – | – | 19.3 | 12.1 | 12.3 | growth inhibition (GI) (PC-3 [3]): inactive
COc1cc(/C=C/C(=O)c2cc(CC=C(C)C)c(OC)c(CC=C(C)C)c2O)ccc1OC(=O)c1ccc(C)s1 | – | inactive | 19.2 | 6.3 | 19.6 | – | –
CCOc1cc(/C=C/C(=O)c2cc(CC=C(C)C)c(OC)c(CC=C(C)C)c2O)ccc1OC(=O)/C=C/c1ccncc1 | inactive | inactive | 13.5 | – | – | – | growth inhibition (GI) (MDA-MB-231): inactive
COc1ccc(/C=C/C(=O)c2cc(CC=C(C)C)c(OC)c(CC=C(C)C)c2O)cc1 | – | – | 24.6 | 32 | 14.5 | 29.5 | –
CCOc1cc(/C=C/C(=O)c2cc(CC=C(C)C)c(OC)c(CC=C(C)C)c2O)ccc1OC(=O)c1ccc(Cl)s1 | inactive | inactive | 34.3 | – | – | – | growth inhibition (GI) (MDA-MB-231): inactive
CCOc1cc(/C=C/C(=O)c2cc(CC=C(C)C)c(OC)c(CC=C(C)C)c2O)ccc1OCOC | inactive | – | 13.1 | – | 29.9 | 6.3 | –
CCOc1cc(/C=C/C(=O)c2cc(CC=C(C)C)c(OC)c(CC=C(C)C)c2O)ccc1OC(=O)c1cccs1 | inactive | – | 21.4 | – | 7.4 | 4 | –
